In the library only some 4.6% were active in any assay of this set; here they are far more common.
Pemphigus Ab inh: inhibitors of pemphigus antibody binding to DSG3, primary screen, biochemical, bead-based, flow cytometry, scFv-GFP | binding (percent of control), % at 10 µM | DSG3-coupled beads, scFv-anti-DSG3-GFP binding; hits give low values | 0.48% of 310,000 active;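 active means binding more than 3 SD below its plate's average and above zero; inconclusive means below that plate limit but binding exactly zero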;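 further: hits lower antibody fragment binding to DSG3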
Arrestin-AP2 inh: inhibitors of beta-arrestin/AP2 binding, primary screen, biochemical, GPCR trafficking, flow cytometry; beta-arrestin 1 C-terminal peptide binding to AP2 beta2-adaptin appendage (human); FITC-arrestin peptide / GST-AP2 beads; AP2 beta2 appendage carries R879A mutation; inhibition, % at 10 µM; AID 504490, 2011; 0.31% of 340,000 active;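 active means inhibition above a set limit, near 3 SD of compounds lacking own fluorescence, cut at about 54% in these data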;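 further: plate controls were DMSO wells for no effect and 5 µM unlabelled arrestin peptide for full effect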
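Material – AP2 appendage R879A on GSH beads · Buffer or medium – PBS with 0.05% Tween 20 and 0.1% BSA · Probe or stimulus – fluorescein-tagged arrestin peptide at 50 nM final · Incubation – compound with beads 12 min RT, then probe 1 h RT · Detection – high-throughput flow cytometry of beads, ex 488, em 535 nm · Evaluation – percent response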
NALP1 inh: NALP1 inflammasome inhibitors in reconstituted yeast, colorimetric, S. cerevisiae, triplicate retest. S. cerevisiae NALP1/ASC/caspase-1 growth, X-gal OD620, 72 h. 0.61% of 280,000 active. inhibition, % at 10 µM; in the data active means inhibition mostly above about 24%, no sharp cut-off; inactive means mostly below about 32%
PolyA inh: polyadenylation inhibitors in yeast reporter cells, primary screen, luminescence, S. cerevisiae | activity score, % at 12 µM | AID 1875, 2009 | S. cerevisiae SKY197-pL101 polyadenylation reporter, beta-gal luminescence; efflux-impaired pdr1/pdr3 knockout yeast; score 100 = 6 SD above DMSO | 0.02% of 300,000 active;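 active means lowest replicate activity score at least 50, where 100 means six control SD above control mean; inconclusive means lowest score under 50 but half or more replicates reach 50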;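 further: yeast exposed to compound for 9 h at 30 °C; higher score means more reporter readthrough which indicates perturbed polyadenylation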
NLRP3 yeast inh: NALP3 inflammasome inhibitors in reconstituted yeast, primary screen, luminescence, uHTS; Yeast reconstituted NLRP3/ASC/caspase-1, beta-gal luminescence, 24 h; inhibition, % at 10 µM; 0.39% of 330,000 active;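 active means inhibition of 50% or more; inactive means inhibition below 50%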;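 further: plate controls were induced DMSO wells for no effect and uninduced yeast grown without galactose for full effect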
ALR H2O2 inh: inhibitors of human ALR sulfhydryl oxidase, primary screen, biochemical, H2O2 detection, HRP-luminol luminescence, single point | purified ALR, DTT oxidation | inhibition, % (no concentration beside the values) | 3.8% of 290,000 active;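 active means mean replicate inhibition above about 79%, with every replicate also reaching it, limit read from the data; inconclusive means only one of the two criteria met; inactive means mean below limit and not every replicate reaching it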
Target sequence (P55789 whole entry, looked up): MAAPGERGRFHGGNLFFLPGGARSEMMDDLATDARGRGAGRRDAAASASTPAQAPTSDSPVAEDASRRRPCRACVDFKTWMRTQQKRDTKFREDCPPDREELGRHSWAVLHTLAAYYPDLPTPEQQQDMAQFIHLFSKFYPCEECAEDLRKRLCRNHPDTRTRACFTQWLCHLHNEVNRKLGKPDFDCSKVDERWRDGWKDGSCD
Starred values were filed as active, the others as inactive.

`C[C@@H]1CN([C@@H](C)CO)C(=O)c2cc(Br)cnc2O[C@H]1CN(C)C(=O)CN1CCOCC1` gave Pemphigus Ab inh 101.
`CCN(C(=O)C(C)Sc1nnc(-c2ccncc2)n1C)C1CCCCC1` (stereo not given) gave Arrestin-AP2 inh 1, NLRP3 yeast inh -5 and ALR H2O2 inh -8.
`O=C(Nc1nnc(-c2ccc(F)cc2)o1)C1CCCN1S(=O)(=O)c1cccs1` (stereo not given) gave Pemphigus Ab inh 97, Arrestin-AP2 inh -14, PolyA inh 3, NLRP3 yeast inh 2 and ALR H2O2 inh -7.
Screening Cc1csc(N2C(=O)C3C4CCC(O4)C3C2=O)n1 (stereo not given) returned Arrestin-AP2 inh -8.
O=C(CSc1nnc(CNC(=O)c2cccs2)o1)Nc1cccc(F)c1 was read as Arrestin-AP2 inh 11, NALP1 inh 12, PolyA inh -1, NLRP3 yeast inh 3 and ALR H2O2 inh 99*.
`Cc1nnn(C23CC4CC(CC(CC(=O)Nc5cccc(F)c5)(C4)C2)C3)n1` gave Pemphigus Ab inh 96, Arrestin-AP2 inh 7, NALP1 inh 29*, PolyA inh 22, NLRP3 yeast inh 6 and ALR H2O2 inh -3.
For O=C(COC(=O)c1cc(S(=O)(=O)N2CCOCC2)ccc1F)Nc1ccccc1C(F)(F)F the results were Pemphigus Ab inh 100.
Cc1ccc(NS(=O)(=O)c2cccc(C(=O)NC3CCN(Cc4ccccc4)CC3)c2)cc1 was read as Pemphigus Ab inh 114 and Arrestin-AP2 inh 6.
CCc1c(O)nc(SCC(=O)Nc2ccccc2)n(-c2ccccc2)c1=O was read as Pemphigus Ab inh 103, Arrestin-AP2 inh 15, NALP1 inh 7, PolyA inh 14, NLRP3 yeast inh 10 and ALR H2O2 inh 99*.
`O=C(CCN1CCN(c2ccccc2)CC1)N/N=C/c1ccc(O)c(O)c1O` gave Pemphigus Ab inh 80*, Arrestin-AP2 inh 22, NALP1 inh 23 and PolyA inh 24.
`CN(CC(=O)NCCc1ccccc1)S(=O)(=O)c1ccc(Br)s1` gave Pemphigus Ab inh 102, Arrestin-AP2 inh 9, NALP1 inh 13, PolyA inh 5, NLRP3 yeast inh 23 and ALR H2O2 inh 1.
`COc1ccc(S(=O)(=O)N2CCN(CC(=O)Nc3sccc3C(N)=O)CC2)cc1OC` gave Arrestin-AP2 inh -18, NLRP3 yeast inh -8 and ALR H2O2 inh 17.
Screening CC(NC(=O)/C(C#N)=C/c1ccc(Cl)c([N+](=O)[O-])c1)c1ccccc1 (stereo not given) returned NALP1 inh 57, PolyA inh -112, NLRP3 yeast inh 15 and ALR H2O2 inh 4.
Cc1ccc(N=Nc2c(N)[nH]n3c(=O)cc(C)nc23)cc1 was read as Pemphigus Ab inh 101, Arrestin-AP2 inh 11, NALP1 inh 14, PolyA inh -10 and ALR H2O2 inh 97*.
Screening CCCCCCNC(=O)c1cc(S(=O)(=O)N2CCc3ccccc32)ccc1F returned Pemphigus Ab inh 87*, Arrestin-AP2 inh 27, NALP1 inh 6, PolyA inh -18, NLRP3 yeast inh 7 and ALR H2O2 inh -8.
Cc1ccn2c(=O)nc(SCC(=O)N3CCCC3)nc2c1 was read as Pemphigus Ab inh 95, Arrestin-AP2 inh 2, PolyA inh 10 and NLRP3 yeast inh 2.
`Nc1nnc(SCC(=O)N2CCN(c3ccccc3)CC2)s1` gave Pemphigus Ab inh 98, Arrestin-AP2 inh -10, NALP1 inh 16, PolyA inh 2, NLRP3 yeast inh -3 and ALR H2O2 inh 99*.
CCOc1ccc(N2C(=O)CN(C)C2=S)cc1 was read as Pemphigus Ab inh 98, Arrestin-AP2 inh 5, NALP1 inh 1, PolyA inh 4, NLRP3 yeast inh 2 and ALR H2O2 inh -16.
`Cc1ccc(S(=O)(=O)Nc2c(NC3CCCCC3)c3ccccc3oc2=O)cc1` gave Pemphigus Ab inh 96, Arrestin-AP2 inh 35, NALP1 inh -2, PolyA inh -36, NLRP3 yeast inh 3 and ALR H2O2 inh 29.
For Nc1c2c(nc3sc4c(c13)CCCCC4)CCCCC2 the results were Pemphigus Ab inh 121, Arrestin-AP2 inh 2, NALP1 inh 64*, PolyA inh 1, NLRP3 yeast inh 17 and ALR H2O2 inh -8.
O=C(COc1ccc(Cl)cc1Cl)N(c1ccccn1)C1CCCCC1 was read as Pemphigus Ab inh 99, Arrestin-AP2 inh 7, NALP1 inh 21, PolyA inh 5, NLRP3 yeast inh -10 and ALR H2O2 inh 0.
Screening CCCNc1nc(Nc2ccc(C)cc2)nc(N2CCCC2)n1 returned Pemphigus Ab inh 100, Arrestin-AP2 inh 18, NALP1 inh 42*, PolyA inh -6, NLRP3 yeast inh 15 and ALR H2O2 inh inconclusive.
`CCOC(=O)c1ccc(-c2ccc3c(c2)CCC3)nc1C` gave Pemphigus Ab inh 106, Arrestin-AP2 inh 12, NALP1 inh 8, PolyA inh -4, NLRP3 yeast inh 22 and ALR H2O2 inh -4.
For Cc1cc(C)cc(NC(=O)C2CCN(S(C)(=O)=O)CC2)c1 the results were Pemphigus Ab inh 114, Arrestin-AP2 inh 5, NALP1 inh 25, PolyA inh -6, NLRP3 yeast inh 2 and ALR H2O2 inh -9.
COc1cc(/C=N/n2c(C3CCCCC3)n[nH]c2=S)cc(OC)c1O was read as Pemphigus Ab inh 120, Arrestin-AP2 inh -11, NALP1 inh -6, PolyA inh -6, NLRP3 yeast inh 16 and ALR H2O2 inh 99*.
COc1ccc(N/N=C(\C#N)C(=N)N2CCCCC2)cc1 was read as Pemphigus Ab inh 102, Arrestin-AP2 inh 0, NALP1 inh 6, PolyA inh -5, NLRP3 yeast inh 12 and ALR H2O2 inh 99*.
CC(=O)Nc1ccc(NC(=O)C(C)OC(=O)CC23CC4CC(CC(Br)(C4)C2)C3)cc1 (stereo not given) was read as Pemphigus Ab inh 92, Arrestin-AP2 inh -1, NLRP3 yeast inh 18 and ALR H2O2 inh -2.
